# Mdm2 ligase inh – MDM2-luciferase reporter signal enhancers, primary screen, MDM2 E3 ligase inhibitor project, cell-based, luminescence, 1536-well. cell-based MDM2 ubiquitination luciferase reporter, 2 h; 0 = plate control, 100 = twice control, blank-subtracted. actives 0.11% (n = 210,000). signal enhancement, % at 5 µM. AID 1230, 2008;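 active = signal enhancement of 30% or more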;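 note: luminescence tracks abundance of the self-degrading MDM2-luciferase fusion protein; higher signal means inhibition of MDM2 E3 ligase activity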
# Target sequence (Q00987 whole entry, looked up, the tested form may be a part): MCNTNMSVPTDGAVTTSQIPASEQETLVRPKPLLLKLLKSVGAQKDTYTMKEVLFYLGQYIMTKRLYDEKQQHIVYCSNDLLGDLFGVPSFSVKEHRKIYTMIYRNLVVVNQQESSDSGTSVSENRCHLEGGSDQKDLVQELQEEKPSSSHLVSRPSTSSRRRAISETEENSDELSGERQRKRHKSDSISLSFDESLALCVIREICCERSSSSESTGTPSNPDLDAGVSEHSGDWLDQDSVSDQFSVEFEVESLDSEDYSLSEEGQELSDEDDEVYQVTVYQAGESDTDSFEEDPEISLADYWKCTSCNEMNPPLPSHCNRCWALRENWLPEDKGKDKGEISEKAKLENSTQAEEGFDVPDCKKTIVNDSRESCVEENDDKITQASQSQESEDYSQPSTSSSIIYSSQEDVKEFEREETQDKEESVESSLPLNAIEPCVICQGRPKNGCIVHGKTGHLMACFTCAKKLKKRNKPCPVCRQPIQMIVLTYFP
#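 System: stable MDM2–luciferase fusion reporter cells / Input: 2000 cells seeded into each well / Schedule: 4 h settle plus 2 h compound, 37 °C / Compound: single-point 5 µM / Buffer or medium: cells held in DMEM / Benchmarks: control and blank well means / Evaluation: percent signal gain over controls, blank-subtracted / Measured by: luciferase luminescence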
# AHR act – AHR activators, primary screen, cell-based, luminescence, luciferase reporter, human. AHR-responsive luciferase reporter cells. activation, % at 5 µM. actives 2.5% (n = 320,000); in the data active = activation above about 47%;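 note: 0% = vehicle wells and 100% = reference agonist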
# STAT1 act – STAT1 signaling activators, primary screen, cell-based, HTS, luciferase reporter. actives 2.6% (n = 200,000). activation (% of control), % at 5.5 µM. NIH 3T3 STAT1-luciferase reporter, IFN-gamma, luminescence; 100% = IFN-gamma alone, no compound;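 active = activation above the screen-wide mean activation plus 3 SD, cut at about 130% in these data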;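 note: raw ratio to IFN-gamma control signal so 100% means no change and 0% no light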
# PERK inhibitor – block of dimerizer-induced PERK translation repression, primary screen, PERK inhibitor project, CHO PERK-DD cells, SEAP luminescence, HTS | Eukaryotic translation initiation factor 2-alpha kinase 3 (Homo sapiens), Q9NZJ5 | CHO PERK-DD fusion, SEAP luminescence translation reporter | inhibition, % at 5.6 µM | actives 0.17% (n = 220,000);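 active = inhibition above the mean inhibition of all tested compounds plus 3 SD, set separately per screening campaign, cut at about 2.9% in these data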;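 note: PERK kinase domain activated by AP20187 dimerizer at 100 nM; 0% = DMSO with dimerizer and 100% = rapamycin at 8.4 µM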
# NF-kB expr up – activators of NF-kB expression in neurons, primary screen, cell-based, HTS | human neuronal cells, NF-kB reporter expression; hits give high values | fold change at 12.5 µM | actives 1.6% (n = 190,000); in the data active = fold change above about 3.3
# APP 5'UTR act – activators of APP 5'UTR luciferase reporter, primary screen, SH-SY5Y cells; SH-SY5Y APP 5'UTR luciferase reporter, luminescence; zero percent = DMSO vehicle wells; activation, % at 2 µM; actives 1% (n = 190,000); AID 1276, 2008;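 active = activation above a set limit, based on mean plus 3 SD of controls, cut at about 140% in these data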
# Starred values were filed as active, the others as inactive; / = no result given. Hits are enriched below; roughly 4.5% of the tested compounds scored in any of these assays.
SMILES,Mdm2 ligase inh,AHR act,STAT1 act,PERK inhibitor,NF-kB expr up,APP 5'UTR act
O=C(Nc1ccccc1)n1ccc(-c2ccc(-n3ccnc3)cc2)n1,6,83*,111,1,1.8,52
COc1ccc(C(=O)CSc2nnc3ccccn23)cc1OC,-3,9,104,1,1.3,11
Cc1cnc(C(=O)Nc2ccc(C)c(S(=O)(=O)N(C)C)c2)cn1,-15,3,108,1,1.6,-18
CCOc1ccc(C(=O)c2ccc(OCC)c(N)c2)cc1N,-12,60*,109,1,2,29
O=C(c1ccc(Cl)cc1)C1CCN(C(=O)NC2CCCCC2)CC1,-18,-7,98,0,0.7,11
CC[n+]1c(/C=C/Nc2ccccc2)oc2ccc(OC)cc21,-13,17,78,0,0.76,10
COc1ccc(CCNc2nc(C)nc3c2oc2ccccc23)cc1OC,-15,34,85,-1,0.46,20
O=C(Nc1ccccc1)Nc1ncc([N+](=O)[O-])s1,-49,/,68,0,4.1*,120
O=C(/C=C/c1ccc(Cl)cc1)Nc1nccs1,-35,/,109,1,8.5*,184*
COC(=O)c1c(NC(=S)Nc2ccc(F)cc2[N+](=O)[O-])sc2c1CCCCC2,-14,7,100,1,0.85,-1
Cc1cc(C)c(C#N)c(Nc2ccccc2)n1,6,28,92,1,1.3,-17
COc1ccc(-c2nc3cnccn3c2Nc2ccc(C)cc2)cc1,-8,65*,100,-1,1.3,2
CC(=O)c1c(C)[nH]c(C2=NNC(=NCc3ccccc3)SC2)c1C,-9,8,104,0,0.89,6
CC(=O)C[C@H]1c2cc(F)ccc2S(=O)(=O)N1c1ccc(N(C)C)cc1,/,6,/,/,/,/
O=C(O)C1CCN(C(=O)NC2CCCCC2)CC1,-9,-1,104,2.9*,1.2,5
O=C(Nc1c2c(nn1-c1ccc(Cl)cc1)CS(=O)(=O)C2)c1ccccc1,/,0,/,/,/,/
CN(C)C(=O)[C@H]1C[C@H]1[C@@H](O)[C@H](CO)NC(=O)[C@H](Cc1ccccc1)NC(=O)OC(C)(C)C,/,1,/,/,/,/
CCn1nnc(NC(=O)c2ccc(C(C)(C)C)cc2)n1,-12,28,117,0,3.7*,97
Brc1ccc(Nc2nc(-c3cccnc3)cs2)cc1,-4,41,131*,0,1.1,47
Cc1nc(NCCc2cnc[nH]2)c2oc3ccccc3c2n1,-18,53*,99,-1,0.94,16
O=C(Nc1ccccc1)Nc1nc(-c2ccc(Cl)cc2)cs1,-14,-4,95,-1,1.4,3
CC(=O)c1cccc(NC(=O)C(=O)Nc2cccc3ccccc23)c1,1,-2,137*,1,1.5,70
COC(=O)c1scc(C)c1N1C(=O)c2ccccc2C1=O,-6,5,/,2.9*,/,/
O=C(COc1ccccc1[N+](=O)[O-])Nc1ccc2c(c1)OCO2,/,46,150*,2,/,106
C/C(=N\NC(=O)c1cc(-c2ccc(Cl)s2)[nH]n1)c1ccncc1,/,50*,/,/,/,/
O=C(NCC1COCCO1)c1cc(COc2c(F)cccc2F)on1 (stereo unspecified),/,0,/,/,/,/
O=c1c2ccccc2nnn1COc1cccc(Cl)c1,12,4,131*,1,1.4,18
